From ChEMBL document CHEMBL2407028, “Discovery of novel oxazolidinedione derivatives as potent and selective mineralocorticoid receptor antagonists” (Bioorg Med Chem Lett, 2013)

Columns and labels:
[1] = Half life in rat at 1 mg/kg, iv and 1 mg/lg, po; type: ADME, organism-based; parameters: dose 1 mg/kg, route oral; details: in vivo
In short: (§1)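 Rats dosed at 1 mg/kg iv (n = 2) or 1 mg/kg po (n = 3), formulated at 1 mg/mL in PEG 200:water (70:30). Blood concentrations measured by LC/MS/MS after protein precipitation with acetonitrile.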

Rattus norvegicus [2] = experiment: Dose normalized AUC in rat at 1 mg/kg, iv; type: ADME, organism-based; parameters: dose 1 mg/kg, route intravenous; details: in vivo; in short: as §1
[3] = Cmax in rat at 1 mg/kg, iv and 1 mg/lg, po; type: ADME, organism-based; parameters: dose 1 mg/kg, route oral; details: in vivo; in short: as §1
Rattus norvegicus [4] = experiment: Dose normalized AUC in rat at 1 mg/kg, po; type: ADME, organism-based; parameters: dose 1 mg/kg, route oral; details: in vivo; in short: as §1
[5] = biological target: T1, Mineralocorticoid receptor (Homo sapiens, UniProt P08235); experiment: Antagonist activity at human mineralocorticoid receptor assessed as inhibition of binding to coactivator peptide by NH Pro assay
T1 sequence (P08235 whole entry): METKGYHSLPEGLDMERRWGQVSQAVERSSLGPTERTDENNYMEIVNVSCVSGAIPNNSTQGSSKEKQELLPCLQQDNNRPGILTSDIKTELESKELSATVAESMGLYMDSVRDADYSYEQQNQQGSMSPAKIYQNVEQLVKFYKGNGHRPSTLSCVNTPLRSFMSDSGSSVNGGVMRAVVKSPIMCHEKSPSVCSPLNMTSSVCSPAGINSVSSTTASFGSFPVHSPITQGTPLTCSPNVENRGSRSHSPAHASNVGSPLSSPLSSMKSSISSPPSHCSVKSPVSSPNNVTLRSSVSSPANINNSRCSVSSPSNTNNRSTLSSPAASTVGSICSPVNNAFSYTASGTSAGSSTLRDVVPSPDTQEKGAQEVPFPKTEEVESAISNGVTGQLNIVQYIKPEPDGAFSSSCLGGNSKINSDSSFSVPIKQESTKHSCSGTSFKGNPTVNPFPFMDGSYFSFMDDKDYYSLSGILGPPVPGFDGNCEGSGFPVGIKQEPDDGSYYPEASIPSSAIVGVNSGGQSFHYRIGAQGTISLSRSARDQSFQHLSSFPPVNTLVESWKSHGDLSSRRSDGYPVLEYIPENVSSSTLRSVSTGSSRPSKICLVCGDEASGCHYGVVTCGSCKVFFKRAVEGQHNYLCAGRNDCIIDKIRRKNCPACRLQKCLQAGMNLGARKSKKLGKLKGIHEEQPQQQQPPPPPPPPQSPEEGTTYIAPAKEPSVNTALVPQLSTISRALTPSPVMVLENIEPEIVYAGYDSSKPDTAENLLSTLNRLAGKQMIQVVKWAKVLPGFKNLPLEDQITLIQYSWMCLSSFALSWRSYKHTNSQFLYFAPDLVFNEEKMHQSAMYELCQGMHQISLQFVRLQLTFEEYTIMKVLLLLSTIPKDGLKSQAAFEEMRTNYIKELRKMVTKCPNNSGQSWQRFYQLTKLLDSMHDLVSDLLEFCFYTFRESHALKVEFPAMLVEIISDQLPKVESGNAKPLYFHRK

[6] = Oral bioavailability in rat at 1 mg/kg; type: ADME, organism-based; details: in vivo; in short: as §1
Rattus norvegicus [7] = experiment: Volume of distribution at steady state in rat at 1 mg/kg, iv and 1 mg/lg, po; type: ADME, organism-based; parameters: dose 1 mg/kg, route oral; details: in vivo; in short: as §1
Estrogen receptor [8] = biological target: T2, Estrogen receptor (Homo sapiens, UniProt P03372); experiment: Agonist activity at estrogen receptor alpha (unknown origin) by NH Pro assay
T2 sequence (P03372 whole entry): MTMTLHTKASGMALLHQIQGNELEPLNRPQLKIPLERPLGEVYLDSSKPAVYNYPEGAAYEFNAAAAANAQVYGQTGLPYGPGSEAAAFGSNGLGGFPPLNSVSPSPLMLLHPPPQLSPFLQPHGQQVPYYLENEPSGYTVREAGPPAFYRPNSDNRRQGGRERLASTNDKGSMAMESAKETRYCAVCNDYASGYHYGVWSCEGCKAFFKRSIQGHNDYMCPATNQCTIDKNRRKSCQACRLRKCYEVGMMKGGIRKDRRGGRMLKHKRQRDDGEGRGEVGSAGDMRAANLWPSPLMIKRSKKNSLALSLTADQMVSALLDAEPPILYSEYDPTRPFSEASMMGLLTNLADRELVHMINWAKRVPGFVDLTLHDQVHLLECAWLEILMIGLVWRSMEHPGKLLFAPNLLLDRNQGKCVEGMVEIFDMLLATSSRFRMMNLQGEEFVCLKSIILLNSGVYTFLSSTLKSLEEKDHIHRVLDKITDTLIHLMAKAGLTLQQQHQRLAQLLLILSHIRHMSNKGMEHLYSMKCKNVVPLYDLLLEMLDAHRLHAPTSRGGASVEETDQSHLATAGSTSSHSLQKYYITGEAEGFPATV

Estrogen receptor [9] = biological target: T2, Estrogen receptor; experiment: Antagonist activity at estrogen receptor alpha (unknown origin) by NH Pro assay
Glucocorticoid receptor [10] = biological target: T3, Glucocorticoid receptor (Homo sapiens, UniProt P04150); experiment: Agonist activity at glucocorticoid receptor (unknown origin) by NH Pro assay
T3 sequence (P04150 whole entry): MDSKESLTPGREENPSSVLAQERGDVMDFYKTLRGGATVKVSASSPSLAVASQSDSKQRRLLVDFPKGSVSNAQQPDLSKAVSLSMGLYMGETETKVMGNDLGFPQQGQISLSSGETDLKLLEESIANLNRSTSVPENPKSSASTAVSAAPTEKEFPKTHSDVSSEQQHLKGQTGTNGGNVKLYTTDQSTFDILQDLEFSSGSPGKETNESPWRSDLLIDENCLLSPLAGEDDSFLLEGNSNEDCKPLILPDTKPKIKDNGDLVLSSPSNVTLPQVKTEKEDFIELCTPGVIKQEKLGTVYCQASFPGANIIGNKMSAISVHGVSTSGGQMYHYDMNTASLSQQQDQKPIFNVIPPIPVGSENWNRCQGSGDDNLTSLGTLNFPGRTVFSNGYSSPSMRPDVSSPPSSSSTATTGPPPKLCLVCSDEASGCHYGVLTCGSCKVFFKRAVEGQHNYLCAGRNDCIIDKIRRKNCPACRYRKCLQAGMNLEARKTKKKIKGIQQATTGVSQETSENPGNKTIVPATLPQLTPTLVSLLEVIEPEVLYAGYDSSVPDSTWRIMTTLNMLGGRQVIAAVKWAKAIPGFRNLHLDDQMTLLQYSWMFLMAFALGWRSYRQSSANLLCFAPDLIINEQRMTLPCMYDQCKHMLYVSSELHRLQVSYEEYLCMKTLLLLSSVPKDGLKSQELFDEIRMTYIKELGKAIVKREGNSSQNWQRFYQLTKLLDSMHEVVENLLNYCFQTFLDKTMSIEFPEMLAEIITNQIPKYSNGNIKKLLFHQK

Glucocorticoid receptor [11] = biological target: T3, Glucocorticoid receptor; experiment: Antagonist activity at glucocorticoid receptor (unknown origin) by NH Pro assay

half-life [1]	AUC/dose (Rattus norvegicus [2])	Cmax [3]	AUC/dose (Rattus norvegicus [4])	IC50 [5]	bioavailability [6]	Vdss (Rattus norvegicus [7])	EC50 (Estrogen receptor [8])	IC50 (Estrogen receptor [9])	EC50 (Glucocorticoid receptor [10])	IC50 (Glucocorticoid receptor [11])	SMILES
1.2 h	0.75 µM·kg·h/mg	60 nM	0.05 µM·kg·h/mg	0.054 µM	7%	2.8 L/kg					COc1cc(CNC(=O)[C@@]2(Cc3ccccc3)OC(=O)N([C@H](C)c3ccccc3)C2=O)cc(OC)c1
							> 20 µM	> 20 µM			COC(=O)[C@@H]1CC2=CC(=O)CC[C@]2(C)[C@@]23O[C@@H]2C[C@@]2(C)[C@@H](CC[C@@]24CCC(=O)O4)[C@H]13 [EPLERENONE]
							> 20 µM	> 20 µM	> 20 µM	4.1 µM	CC(=O)S[C@@H]1CC2=CC(=O)CC[C@]2(C)[C@H]2CC[C@@]3(C)[C@@H](CC[C@@]34CCC(=O)O4)[C@H]12 [SPIRONOLACTONE]
